The test system of data set [1] is Rattus norvegicus. Nature of the data set: Cardiotoxicity in anesthetized Sprague-Dawley rat assessed as increase of diastolic pressure at 10 ug/kg, iv. In kind it is toxicity, organism-based. The settings on record: in vivo, 0.01 mg/kg.
For data set [2], the system named is Mus musculus. Nature of the data set: Increase of normetanephrine level in NMRI mouse cortex at 0.16 to 10 mg/kg, ip after 1 hr microwave irradiation. The following applies: dose mg/kg 0.16-10; route intraperitoneal. In kind it is functional. The procedure, abridged:
(§1)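 Single intraperitoneal dose; mice were killed by head-focused microwave irradiation 1 h later. Frontal cortex normetanephrine, an extracellular noradrenaline metabolite, was measured and expressed as increase relative to control animals, giving dose-response data across 0.16 to 10 mg/kg.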

For data set [3], the system named is Rattus norvegicus. Nature of the data set: Cardiotoxicity in anesthetized Sprague-Dawley rat assessed as increase of diastolic pressure at up to 0.16 ug/kg, iv. In kind it is toxicity, organism-based. The settings on record: in vivo, 0.00016 mg/kg.
For data set [4], the target named is T1, Alpha-2C adrenergic receptor (Homo sapiens, UniProt P18825).
T1 sequence (P18825 whole entry): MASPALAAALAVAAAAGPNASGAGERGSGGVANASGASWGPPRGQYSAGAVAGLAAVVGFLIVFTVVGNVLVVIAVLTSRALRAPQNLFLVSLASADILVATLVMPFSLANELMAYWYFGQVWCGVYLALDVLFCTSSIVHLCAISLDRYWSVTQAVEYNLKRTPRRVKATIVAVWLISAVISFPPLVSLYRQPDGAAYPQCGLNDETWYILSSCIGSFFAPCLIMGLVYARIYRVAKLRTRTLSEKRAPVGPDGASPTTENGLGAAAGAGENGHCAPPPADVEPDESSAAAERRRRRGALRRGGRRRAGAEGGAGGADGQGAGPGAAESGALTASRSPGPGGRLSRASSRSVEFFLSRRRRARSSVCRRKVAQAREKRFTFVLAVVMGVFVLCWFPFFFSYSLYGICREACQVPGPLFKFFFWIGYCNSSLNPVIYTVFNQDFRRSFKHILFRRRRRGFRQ
Description: Displacement of [3H]-RX821002 from human adrenergic Alpha-2C receptor expressed in rat C6 cells after 120 mins by liquid scintillation counting. In kind it is cell-based.

The target of data set [5] is T2, Alpha-1B adrenergic receptor (Homo sapiens, UniProt P35368).
T2 sequence (P35368 whole entry): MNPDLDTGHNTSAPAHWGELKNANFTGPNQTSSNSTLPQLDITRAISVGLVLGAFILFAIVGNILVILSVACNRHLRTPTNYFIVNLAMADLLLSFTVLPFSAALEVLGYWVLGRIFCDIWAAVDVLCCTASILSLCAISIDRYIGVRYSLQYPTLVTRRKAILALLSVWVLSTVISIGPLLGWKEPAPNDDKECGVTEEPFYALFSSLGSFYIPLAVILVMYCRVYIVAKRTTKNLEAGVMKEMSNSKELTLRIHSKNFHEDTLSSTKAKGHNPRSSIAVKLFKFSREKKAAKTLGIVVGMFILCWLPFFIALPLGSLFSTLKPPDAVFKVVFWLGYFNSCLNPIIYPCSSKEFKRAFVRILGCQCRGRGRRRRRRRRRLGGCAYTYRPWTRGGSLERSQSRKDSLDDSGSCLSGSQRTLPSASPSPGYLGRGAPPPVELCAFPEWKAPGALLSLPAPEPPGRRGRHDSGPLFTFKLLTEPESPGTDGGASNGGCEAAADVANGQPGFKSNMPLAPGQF
Nature of the data set: Displacement of [3H]-prazosin from human adrenergic alpha-1b receptor expressed in CHO cells after 120 mins by liquid scintillation counting. In kind it is cell-based. The procedure, abridged:
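Competition binding at human α1b receptors stably expressed in CHO cells. Affinity values are means ± SEM of at least two experiments, each in duplicate.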
(In general: Loss of bound radioactivity is the signal in a displacement assay; it reports binding, not function.)

In data set [6] the test system is Mus musculus. Description: Antihypothermic activity in ip dosed NMRI mouse assessed as inhibition of guanabenz-induced hypothermia administered 5 mins before guanabenz challenge measured after 25 mins. Format: functional. The procedure, abridged:
(§2)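 Mice got the compound by intraperitoneal injection or oral gavage before guanabenz challenge, and reversal of guanabenz-induced hypothermia was scored. Five animals were tested per dose. ED50 is the dose giving an inhibitory effect in 50% of guanabenz-treated animals, with 95% confidence limits.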

The subject of data set [7] is Rattus norvegicus. Description: Cardiotoxicity in pithed Sprague-Dawley rat assessed as increase of diastolic pressure at 2.5 ug/kg, iv in presence of prazosin. Format: toxicity, organism-based. The following applies: in vivo, 0.0025 mg/kg.
The test system of data set [8] is Rattus norvegicus. Description: Cardiotoxicity in pithed Sprague-Dawley rat assessed as increase of diastolic pressure at > 0.63 ug/kg, iv. In kind it is toxicity, organism-based. The following applies: in vivo, 0.00063 mg/kg.
The test system of data set [9] is Mus musculus. Nature of the data set: Antihypothermic activity in po dosed NMRI mouse assessed as inhibition of guanabenz-induced hypothermia administered 35 mins before guanabenz challenge measured after 25 mins. In kind it is functional. The essentials:
as §2

Data set [10] concerns the target T3, Alpha-2B adrenergic receptor (Homo sapiens, UniProt P18089).
T3 sequence (P18089 whole entry): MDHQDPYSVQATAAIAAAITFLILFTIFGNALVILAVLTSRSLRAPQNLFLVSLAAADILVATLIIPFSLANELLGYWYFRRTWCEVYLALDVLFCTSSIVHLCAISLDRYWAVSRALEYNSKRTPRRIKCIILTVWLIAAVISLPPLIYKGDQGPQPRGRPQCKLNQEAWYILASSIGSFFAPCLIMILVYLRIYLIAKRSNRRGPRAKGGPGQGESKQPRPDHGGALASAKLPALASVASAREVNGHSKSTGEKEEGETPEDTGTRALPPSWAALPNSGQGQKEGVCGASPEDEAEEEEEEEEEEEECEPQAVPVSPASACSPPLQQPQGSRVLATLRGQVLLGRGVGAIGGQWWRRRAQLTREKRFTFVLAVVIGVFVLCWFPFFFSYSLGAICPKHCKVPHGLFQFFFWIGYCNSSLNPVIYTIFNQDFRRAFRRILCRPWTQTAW
Description: Displacement of [3H]-RX821002 from human adrenergic alpha2B receptor expressed in rat C6 cells after 120 mins by liquid scintillation counting. Format: cell-based.

In data set [11] the test system is Mus musculus. Description: Ratio of ED50 for santihypothermic activity in po dosed NMRI mouse to ED50 for antihypothermic activity in ip dosed NMRI mouse. In kind it is functional. The essentials: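 Guanabenz-induced hypothermia in mice, five animals per dose. ED50 (the dose inhibiting hypothermia in 50% of guanabenz-treated animals) was obtained after oral gavage and after intraperitoneal injection, and the ratio po/ip was then calculated.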

Data set [12] has as its target T4, Alpha-2A adrenergic receptor (Homo sapiens, UniProt P08913).
T4 sequence (P08913 whole entry): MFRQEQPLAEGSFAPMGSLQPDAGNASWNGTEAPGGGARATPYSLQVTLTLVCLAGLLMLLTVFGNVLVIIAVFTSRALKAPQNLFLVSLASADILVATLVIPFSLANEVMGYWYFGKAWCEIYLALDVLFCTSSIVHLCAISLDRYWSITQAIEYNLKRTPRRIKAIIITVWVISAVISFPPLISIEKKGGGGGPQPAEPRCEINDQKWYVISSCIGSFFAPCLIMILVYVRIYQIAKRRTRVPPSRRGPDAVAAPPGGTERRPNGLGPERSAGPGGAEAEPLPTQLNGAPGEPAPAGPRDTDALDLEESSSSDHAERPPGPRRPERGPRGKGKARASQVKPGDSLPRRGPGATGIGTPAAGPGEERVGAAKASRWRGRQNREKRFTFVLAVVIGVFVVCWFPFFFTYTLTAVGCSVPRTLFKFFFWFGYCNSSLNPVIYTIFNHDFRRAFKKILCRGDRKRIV
Description: Displacement of [3H]-RX821002 from human adrenergic alpha2A receptor expressed in rat C6 cells after 120 mins by liquid scintillation counting. Format: cell-based. The procedure, abridged: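 Competition binding at human α2A receptors expressed in C6 glial cells. Affinity values are means ± SEM of at least two experiments, each in duplicate.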

The test system of data set [13] is Rattus norvegicus. Nature of the data set: Cardiotoxicity in pithed Sprague-Dawley rat assessed as increase of diastolic pressure at 2.5 ug/kg, iv in presence of rauwolscine. The settings on record: in vivo, 0.0025 mg/kg. Format: toxicity, organism-based.
Data set [14] concerns Mus musculus. Description: Increase of normetanephrine level in ip dosed NMRI mouse cortex after 1 hr microwave irradiation. In kind it is functional, organism-based. The essentials:
as §1

Data set [15] has as its target T5, Alpha-2A adrenergic receptor (Homo sapiens) (UniProt P08913).
T5 sequence (whole entry): T4 sequence (P08913 whole entry)
Nature of the data set: Antagonist activity at human adrenergic alpha2A receptor expressed in CHO cells assessed as inhibition of adrenaline-induced [35S]GTPgammaS binding after 30 mins by scintillation counting. In kind it is functional, cell-based. The procedure, abridged:
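Inhibition of adrenaline-stimulated [35S]GTPγS binding in CHO cells expressing human α2A receptors. Compounds were also run alone to check for any stimulation of [35S]GTPγS binding. Antagonist potency is reported as pKB, taken as the potency that inhibits 50% of adrenaline-induced binding.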

With `c1ccc2c(c1)C[C@]1(c3cnc[nH]3)C[C@H]21` (stereo in doubt; (+)-1), the Activity in [1] was 26 mmHg; in data set [2], 3096%; in data set [3] it was “Non-toxic”; in [7] it was “Toxic”; in data set [8], “Toxic”; in [13], “Non-toxic”. Moreover, the Ki (in general, a measure of affinity in units of concentration, obtained from inhibition or displacement) in data set [4] is 0.263 nM; in [5], 3.55 nM; in [10], 0.275 nM; in data set [12] it was 0.0794 nM. The results for the ED50 in [6] and in [9] were 0.02 mg/kg and 0.07 mg/kg, respectively. Further, in data set [11], the “Ratio ED50” value was 3.5.
As for `c1ccc2c(c1)C[C@]1(c3c[nH]cn3)C[C@H]21` (stereo in doubt; (+)-1), the Activity entry in data set [14] is “Dose-dependent effect”. The pKb (as a rule, −log10 of the Kb, conventionally taken in molar units) in [15] is 9.64.

These data come from ChEMBL document CHEMBL1255566, “Rigid analogues of the α2-adrenergic blocker atipamezole: small changes, big consequences” (J Med Chem, 2010).
